Results published in ChEMBL document CHEMBL1142962, “Antiproliferative prenylated stilbenes and flavonoids from Macaranga alnifolia from the Madagascar rainforest” (J Nat Prod, 2007).

Experiments:
OVCAR-4 = assay: Growth inhibition of OVCAR4 cells; type: functional; details: Homo sapiens
HCT-15 = assay: Growth inhibition of HCT15 cells; type: functional; details: Homo sapiens
NCI-H23 = assay: Growth inhibition of NCI-H23 cells; type: functional; details: Homo sapiens
786-0 = assay: Growth inhibition of 786-0 cells; type: functional; details: Homo sapiens
MDA-MB-231 = assay: Growth inhibition of MDA-MB-231/ATCC cells; type: functional; details: Homo sapiens
Procedure, shortened: (§1)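 Tested in the NCI 60 human tumour cell line screen, which was run by NCI. The value for each line is the GI50, the concentration giving 50% growth inhibition. Results are also shown as a mean graph across the full panel.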

K562 = assay: Growth inhibition of K562 cells; type: functional; details: Homo sapiens; procedure, shortened: as §1
LOX IMVI = assay: Growth inhibition of LOX IMVI cells; type: functional; details: Homo sapiens; procedure, shortened: as §1
OVCAR-3 = assay: Growth inhibition of OVCAR-3 cells; type: functional; details: Homo sapiens
M14 = assay: Growth inhibition of M14 cells; type: functional; details: Homo sapiens; procedure, shortened: as §1
BT-549 = assay: Growth inhibition of BT549 cells; type: functional; details: Homo sapiens
SF-268 = assay: Growth inhibition of SF268 cells; type: functional; details: Homo sapiens
TK-10 = assay: Growth inhibition of TK10 cells; type: functional; details: Homo sapiens
SK-OV-3 = assay: Growth inhibition of SKOV3 cells; type: functional; details: Homo sapiens
SF-295 = assay: Growth inhibition of SF295 cells; type: functional; details: Homo sapiens
KM12 = assay: Growth inhibition of KM12 cells; type: functional; details: Homo sapiens
HOP-62 = assay: Growth inhibition of HOP62 cells; type: functional; details: Homo sapiens
NCI-H522 = assay: Growth inhibition of NCI-H522 cells; type: functional; details: Homo sapiens; procedure, shortened: as §1
NCI/ADR-RES = assay: Growth inhibition of NCI/ADR-RES cells; type: functional; details: Homo sapiens
T47D = assay: Growth inhibition of T47D cells; type: functional; details: Homo sapiens; procedure, shortened: as §1
HT-29 = assay: Growth inhibition of HT29 cells; type: functional; details: Homo sapiens; procedure, shortened: as §1
A549 = assay: Growth inhibition of A549/ATCC cells; type: functional; details: Homo sapiens
[1] = test system: A2780 (human ovarian cancer); assay: Antiproliferative activity against drug-sensitive human A2780 cells
SNB-75 = assay: Growth inhibition of SNB75 cells; type: functional; details: Homo sapiens
SNB-19 = assay: Growth inhibition of SNB19 cells; type: functional; details: Homo sapiens
SW-620 = assay: Growth inhibition of SW620 cells; type: functional; details: Homo sapiens; procedure, shortened: as §1
RPMI-8226 = assay: Growth inhibition of RPMI8226 cells; type: functional; details: Homo sapiens
U-251 = assay: Growth inhibition of U251 cells; type: functional; details: Homo sapiens
CCRF-CEM = assay: Growth inhibition of CCRF-CEM cells; type: functional; details: Homo sapiens; procedure, shortened: as §1
[2] = read-out: Log LC50 (the source's name) (converted)

## COc1cc(/C=C/c2cc(O)c(CC=C(C)C)c(O)c2)cc2c1O[C@]1(C)C[C@@H](O)[C@@H](O)C(C)(C)[C@H]1C2 [SCHWEINFURTHIN E]
OVCAR-4
  LC50: > 100 µM
OVCAR-4; read-out: GI50
  GI50: 2.2 µM
OVCAR-4; read-out: Log TGI (converted)
  TGI: 9.33 µM
OVCAR-4; read-out: pGI50 (converted)
  GI50: 0.575 µM
HCT-15
  GI50: 0.603 µM
HCT-15; [2]
  CC50: 26.9 µM
HCT-15; read-out: Log TGI (converted)
  TGI: 3.63 µM
NCI-H23
  GI50: 0.24 µM
NCI-H23; [2]
  CC50: 13.8 µM
NCI-H23; read-out: Log TGI (converted)
  TGI: 2.34 µM
786-0
  GI50: < 0.01 µM
786-0; [2]
  CC50: 9.77 µM
786-0; read-out: Log TGI (converted)
  TGI: 1.07 µM
MDA-MB-231
  GI50: 0.851 µM
MDA-MB-231; [2]
  CC50: 26.3 µM
MDA-MB-231; read-out: Log TGI (converted)
  TGI: 3.47 µM
K562
  GI50: < 0.01 µM
K562; read-out: Log TGI (converted)
  TGI: 0.692 µM
LOX IMVI
  GI50: 0.646 µM
LOX IMVI; [2]
  CC50: 6.17 µM
LOX IMVI; read-out: Log TGI (converted)
  TGI: 2.34 µM
OVCAR-3; read-out: GI50
  GI50: 2.2 µM
OVCAR-3; [2]
  CC50: 24 µM
OVCAR-3; read-out: Log TGI (converted)
  TGI: 8.32 µM
OVCAR-3; read-out: pGI50 (converted)
  GI50: 6.17 µM
M14
  GI50: < 0.01 µM
M14; [2]
  CC50: 4.27 µM
M14; read-out: Log TGI (converted)
  TGI: 0.288 µM
BT-549
  GI50: 1.51 µM
BT-549; [2]
  CC50: > 100 µM
BT-549; read-out: Log TGI (converted)
  TGI: 13.2 µM
SF-268
  GI50: 2.63 µM
SF-268; [2]
  CC50: > 100 µM
SF-268; read-out: Log TGI (converted)
  TGI: > 100 µM
TK-10; [2]
  CC50: 18.6 µM
TK-10; read-out: Log TGI (converted)
  TGI: 2.63 µM
SK-OV-3
  LC50: 93.3 µM
SK-OV-3; read-out: GI50
  GI50: 2.2 µM
SK-OV-3; read-out: Log TGI (converted)
  TGI: 11 µM
SK-OV-3; read-out: pGI50 (converted)
  GI50: 2.75 µM
SF-295
  GI50: < 0.01 µM
SF-295; [2]
  CC50: < 0.01 µM
SF-295; read-out: Log TGI (converted)
  TGI: < 0.01 µM
KM12
  GI50: 0.457 µM
KM12; [2]
  CC50: 9.55 µM
KM12; read-out: Log TGI (converted)
  TGI: 2.24 µM
HOP-62
  GI50: < 0.01 µM
HOP-62; [2]
  CC50: 7.76 µM
HOP-62; read-out: Log TGI (converted)
  TGI: 0.0759 µM
NCI-H522
  GI50: 2 µM
NCI-H522; [2]
  CC50: > 100 µM
NCI-H522; read-out: Log TGI (converted)
  TGI: > 100 µM
NCI/ADR-RES
  GI50: 2.24 µM
NCI/ADR-RES; [2]
  CC50: 50.1 µM
NCI/ADR-RES; read-out: Log TGI (converted)
  TGI: 6.61 µM
T47D
  GI50: 3.24 µM
T47D; [2]
  CC50: > 100 µM
T47D; read-out: Log TGI (converted)
  TGI: > 100 µM
HT-29
  GI50: 1.29 µM
HT-29; [2]
  CC50: > 100 µM
A549
  GI50: < 0.01 µM
A549; [2]
  CC50: > 100 µM
A549; read-out: Log TGI (converted)
  TGI: 12.6 µM
[1]
  IC50: 0.26 µM
SNB-75
  GI50: 1.74 µM
SNB-75; [2]
  CC50: > 100 µM
SNB-75; read-out: Log TGI (converted)
  TGI: 20 µM
SNB-19
  GI50: 11 µM
SNB-19; [2]
  CC50: > 100 µM
SNB-19; read-out: Log TGI (converted)
  TGI: > 100 µM
SW-620
  GI50: 0.11 µM
SW-620; [2]
  CC50: > 100 µM
SW-620; read-out: Log TGI (converted)
  TGI: 2.04 µM
RPMI-8226
  GI50: < 0.01 µM
RPMI-8226; [2]
  CC50: > 100 µM
RPMI-8226; read-out: Log TGI (converted)
  TGI: 0.0525 µM
U-251
  GI50: < 0.01 µM
U-251; [2]
  CC50: 32.4 µM
U-251; read-out: Log TGI (converted)
  TGI: 3.98 µM
CCRF-CEM
  GI50: < 0.01 µM
CCRF-CEM; [2]
  CC50: > 100 µM
